Where only a bound is given, the exact number is not on record here.

This note sets out measurements from ChEMBL document CHEMBL1133745, “Indeno[1,2-b]pyrazin-2,3-diones: a new class of antagonists at the glycine site of the NMDA receptor with potent in vivo activity” (J Med Chem, 2000).

Assay [1] concerns the target Glutamate receptor ionotropic, AMPA (Rattus norvegicus, UniProt P19490+P19491+P19492+P19493). Nature of the assay: Displacement of [3H]-AMPA from Ionotropic glutamate receptor AMPA of rat cortical membranes. In kind it is cell membranes, Membrane.
The next assay deals with Glutamate NMDA receptor. Nature of the assay: Displacement of [3H]dichlorokynurenate ([3H]-DCKA) from N-methyl-D-aspartate glutamate receptor 1 in rat cortical membranes. It is filed as cell membranes, Membrane.
Assay [2] concerns Mus musculus. Nature of the assay: Compound was tested in vivo (intra peritoneally) in the mouse maximal electroshock convulsion test. In kind it is functional. In outline: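 CD1 mice (Charles River); tonic convulsions induced by maximal electroshock. Most compounds tested in a single run; test variability estimated at about 12%.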
In general terms: The maximal electroshock test induces tonic seizures with an electrical stimulus.

For assay [3], the system named is Mus musculus. Nature of the assay: Compound was tested in vivo (intra peritoneally) with probenecid in the mouse maximal electroshock convulsion test. In kind it is functional. In outline: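 Maximal electroshock in CD1 mice, scoring tonic convulsions. Animals were pretreated with probenecid 200 mg/kg ip, and the compound was given ip 30 min before shock. ED50 in mg/kg ip.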

Assay [4] deals with Mus musculus. Description: Compound was tested in vivo (intravenously) activity in the mouse maximal electroshock convulsion test. In kind it is functional. Particulars: iv.
For assay [5], the system named is Mus musculus. Nature of the assay: Compound was tested in vivo (intraperitoneally) with probenecid in the mouse maximal electroshock convulsion test.

`CC1(CC(=O)O)c2cc(Cl)c(Cl)cc2-c2nc(O)c(O)nc21` (stereo not drawn): the IC50 came to 1800 nM in assay [1] and 140 nM on Glutamate NMDA receptor. In addition, in the assay on Mus musculus [2] (Mus musculus, read-out: ED50), the ED50 was above 80 mg/kg.

On to `CCCC1(CC(=O)O)c2ccc(Cl)cc2-c2nc(O)c(O)nc21` (stereo not drawn), for which the half-inhibitory concentration (IC50) in assay [1] was determined as 7000 nM; at Glutamate NMDA receptor, 21 nM. Besides, in the assay on Mus musculus [2] (Mus musculus, read-out: ED50), the ED50 came out at 1.8 mg/kg.

Consider `CC1(CC(=O)O)c2ccc(Cl)c(Cl)c2-c2nc(O)c(O)nc21` (stereo not drawn), for which the figures for the IC50 (in assay [1]; on Glutamate NMDA receptor) were above 10000 nM and 2550 nM, respectively. Further, the ED50 in the assay on Mus musculus [2] (Mus musculus, read-out: ED50) is above 80 mg/kg.

Consider `CC1(CC(=O)O)c2ccccc2-c2nc(O)c(O)nc21` (stereo not drawn), for which the ED50 was 2.7 mg/kg in the assay with Mus musculus [3] and 65 mg/kg in the assay with Mus musculus [2] (Mus musculus, read-out: ED50). The IC50 in assay [1] worked out at 4600 nM; on Glutamate NMDA receptor, 21 nM.

Take `CC1(CC(=O)O)c2ccc(OC(F)(F)F)cc2-c2nc(O)c(O)nc21` (stereo not drawn): the IC50 in assay [1] is above 10000 nM; at Glutamate NMDA receptor, 4300 nM.

As to `CC1(CC(=O)O)c2nc(O)c(O)nc2-c2cccc(Cl)c21` (stereo not drawn), the results for the IC50 (in assay [1]; at Glutamate NMDA receptor) were 423 nM and 79 nM, respectively. Further, the ED50 with Mus musculus [2] (Mus musculus, read-out: ED50) is 80 mg/kg.

`CC1(CC(=O)O)c2nc(O)c(O)nc2-c2cc(Cl)cc(Cl)c21` (stereo not drawn): the IC50 was 187 nM in assay [1] and 24 nM on Glutamate NMDA receptor. The ED50 in the assay on Mus musculus [2] (Mus musculus, read-out: ED50) was above 80 mg/kg.

Regarding `CC1(CC(=O)O)c2ccc(F)cc2-c2nc(O)c(O)nc21` (stereo not drawn), the figures for the IC50 (in assay [1]; on Glutamate NMDA receptor) were 1280 nM and 15 nM, respectively. The 50% effective dose (ED50) in the assay with Mus musculus [2] (Mus musculus, read-out: ED50) was above 80 mg/kg.

Turning to `Cc1ccc2c(c1)-c1nc(O)c(O)nc1C2(C)CC(=O)O` (stereo not drawn), the IC50 in assay [1] worked out at 4500 nM; on Glutamate NMDA receptor, 12 nM. Further, the ED50 with Mus musculus [2] (Mus musculus, read-out: ED50) is 23 mg/kg.

Consider `O=C(O)C1Nc2cc(Cl)cc(Cl)c2S(=O)(=O)N1Cc1cccc(Br)c1` (stereo not drawn), for which the IC50 in assay [1] is above 10000 nM; on Glutamate NMDA receptor, 8.3 nM.

As for `CC1(CC(=O)O)c2ccc(Cl)cc2-c2nc(O)c(O)nc21` (single isomer, unassigned; (+)), the IC50 worked out at 1000 nM in assay [1] and 44 nM at Glutamate NMDA receptor. The ED50 with Mus musculus [2] is above 80 mg/kg.

`CC1(CC(=O)O)c2ccc(Cl)cc2-c2nc(O)c(O)nc21` (single isomer, unassigned; (-)): the ED50 was found to be 2 mg/kg in the assay on Mus musculus [4] and 4.5 mg/kg with Mus musculus [2]. In addition, the half-inhibitory concentration (IC50) in assay [1] stood at 10000 nM; on Glutamate NMDA receptor it was 5 nM.

`CC1(CC(=O)O)c2ccc(Cl)cc2-c2nc(O)c(O)nc21` (stereo in doubt; 10i): the ED50 in the assay on Mus musculus [5] came to 1.8 mg/kg; in the assay on Mus musculus [2] it was 6.8 mg/kg. Besides, the IC50 in assay [1] came out at 2100 nM; on Glutamate NMDA receptor, 28 nM.

Turning to `O=c1[nH]c2cc(Cl)c(Cl)c([N+](=O)[O-])c2[nH]c1=O` [LICOSTINEL], the figures for the IC50 (in assay [1]; on Glutamate NMDA receptor) were 766 nM and 4 nM, respectively. In the assay on Mus musculus [2] (Mus musculus, read-out: ED50), the ED50 came out at 22.5 mg/kg.

In general, IC50 refers to the midpoint of a concentration-inhibition curve. By ED50 is commonly meant the dose that gives a 50% effect, or the effect in half of the subjects.
